Measured values collected from several papers.
Each line is one published result; the experiments were not run side by side.
Observed: enzyme activity
Action: inhibitor
gyrA: DNA gyrase subunit A (gyrA, Escherichia coli K-12, UniProt P0AES4)
gag-pol reverse transcriptase: Gag-Pol polyprotein, reverse transcriptase (gag-pol, Human immunodeficiency virus 1, UniProt P03366)
PDE2A: cGMP-dependent 3',5'-cyclic phosphodiesterase (PDE2A, Homo sapiens, UniProt O00408)

Compound | target | method | pH | setting | IC50 [nM]
CC(C)Oc1c(NC(=O)c2ccc(NC(=O)[C@H](CC(N)=O)NC(=O)c3ccc(NC(=O)c4ccc([N+](=O)[O-])c5cccnc45)cc3)cc2)ccc(C(=O)Nc2ccc(C(=O)O)cc2)c1O | gyrA | – | – | – | 300
Cc1cc(C)cc(S(=O)(=O)c2c(C(=O)NCCNS(=O)(=O)c3ccc(Cl)cc3)[nH]c3ccc(Cl)cc23)c1 | gag-pol reverse transcriptase | ELISA | – | – | 55
CC(C)Oc1c(-n2cc(-c3ccc(NC(=O)C(CC(N)=O)NC(=O)c4ccc(NC(=O)c5ccc(C#N)cc5)cc4)cc3)nn2)ccc(C(=O)Nc2ccc(C(=O)O)cc2)c1O (stereo not drawn) | gyrA | – | – | – | 1500
CCCS(=O)(=O)Nc1ccc(F)c(C(=O)c2c[nH]c3ncc(Br)cc23)c1F | Dual specificity mitogen-activated protein kinase kinase 6 (MAP2K6, Homo sapiens, UniProt P52564) | ADP detection | – | – | 2500
CC(C)Oc1c(NC(=O)c2ccc(NC(=O)[C@H](CC(N)=O)NC(=O)c3ccc(-c4nn[nH]c4-c4ccc(C#N)cc4)cc3)cc2)ccc(C(=O)Nc2ccc(C(=O)O)cc2)c1O | gyrA | – | – | – | > 50000
N#Cc1ccc(Nc2nc(N)cc(Oc3ccc(-c4ccc(C#N)cc4)c(C(F)(F)F)c3)n2)cc1 | gag-pol reverse transcriptase | – | – | – | 90
COc1ccc(-c2oc3ncnc(NCc4ccccc4)c3c2-c2ccc(OC)cc2)cc1 | Receptor tyrosine-protein kinase erbB-2 (ERBB2, Homo sapiens, UniProt P04626, D769Y) | radiometric | – | – | 790
N#Cc1ccc(Nc2nc(N)cc(Oc3ccc(-c4ccc(C#N)c(C#N)c4)cc3)n2)cc1 | gag-pol reverse transcriptase | – | – | – | 770
Cc1cc(C)cc(S(=O)(=O)c2c(C(=O)NCCCNS(=O)(=O)c3ccccc3F)[nH]c3ccc(Cl)cc23)c1 | gag-pol reverse transcriptase | ELISA | – | – | 76
COc1ccc(C2=NN(C3CCCCCC3)C(=O)[C@@H]3CC=CC[C@H]23)cc1-c1ccc(C(N)=O)cc1 (relative stereo) | PDE2A | – | – | – | 3980
N#Cc1ccc(Nc2nc(N)cc(Oc3c(F)cc(-c4ccccc4C#N)cc3F)n2)cc1 | gag-pol reverse transcriptase | – | – | – | 30
O=C1N=C(Nc2ccccc2)S/C1=C\c1ccccc1OCc1cn(Cc2ccccc2Br)nn1 | Aldo-keto reductase family 1 member A1 (AKR1A1, Homo sapiens, UniProt P14550) | absorbance | pH 6.2 | – | 62000
Cc1cc(C)cc(S(=O)(=O)c2c(C(=O)NCCCNS(=O)(=O)c3cccnc3)[nH]c3ccc(Cl)cc23)c1 | gag-pol reverse transcriptase | ELISA | – | – | 41
COc1ncc(CNc2c(CO)cnc3c(C4CC4)cc(C#N)cc23)cc1Cl | PDE2A | – | – | – | > 10000
Cc1cc(C)cc(S(=O)(=O)c2c(C(=O)NCCCCCNS(=O)(=O)c3ccccc3)[nH]c3ccc(Cl)cc23)c1 | gag-pol reverse transcriptase | ELISA | – | – | 120
CC(C)Oc1c(NC(=O)c2ccc(NC(=O)[C@H](CC(N)=O)NC(=O)c3ccc(NC(=O)c4ccc(C#N)s4)cc3)cc2)ccc(C(=O)Nc2ccc(C(=O)O)cc2)c1O | gyrA | – | – | – | 500
Cc1cc(C)cc(S(=O)(=O)c2c(C(=O)NCCNS(=O)(=O)c3ccccc3F)[nH]c3ccc(Cl)cc23)c1 | gag-pol reverse transcriptase | ELISA | – | – | 83
NCc1ccccc1 | Secernin-3 (Homo sapiens, UniProt Q0VDG4) | – | – | lysate | > 300000
